From ChEMBL document CHEMBL1165860, “Synthesis and potential cytotoxic activity of new phenanthrylphenol-pyrrolobenzodiazepines” (2010)
Active and inactive are the calls of the source. The rule behind the calls is not given here.

Experiments:
COLO 205 = experiment: Growth inhibition of human COLO205 cells after 24 hrs by MTT assay; assay type: functional; settings: COLO 205, 24 h
MCF7 [1] = experiment: Increase of cytosolic cytochrome c level in human MCF7 cells at 4 uM after 24 hrs by Western blot analysis; assay type: functional, cell-based
Summary of the method: (§1)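 MCF-7 cells were grown in DMEM with 10% FCS and penicillin/streptomycin at 37 °C in 5% CO2, then treated for 24 h. Cells were lysed in ice-cold RIPA buffer with protease inhibitors and NaF. Protein was measured by Bradford assay, and 30 µg per lane was run on 12% SDS-PAGE and transferred to PVDF. Antibody steps: primary at 4 °C overnight, HRP secondary 1:2000, chemiluminescent detection.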

SW-620 = experiment: Growth inhibition of human SW620 cells after 24 hrs by MTT assay; assay type: functional; settings: SW-620, 24 h
U-251 = experiment: Growth inhibition of human U251 cells after 24 hrs by MTT assay; assay type: functional; settings: U-251, 24 h
OVCAR-4 = experiment: Growth inhibition of human OVCAR4 cells after 24 hrs by MTT assay; assay type: functional; settings: OVCAR-4, 24 h
EKVX = experiment: Growth inhibition of human EKVX cells after 24 hrs by MTT assay; assay type: functional
MCF7 [2] = experiment: Cell cycle arrest in human MCF7 cells assessed as accumulation at G0 phase at 2 uM after 24 hrs using propidium iodide staining by flow cytometry; assay type: functional
Summary of the method: (§2)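 MCF-7 cells were grown in DMEM with 10% fetal calf serum, penicillin and streptomycin, at 37 °C in 5% CO2. They were treated for 24 h at 2 and 4 µM, with DMSO-treated cells as controls. Cells were trypsinised, fixed in ice-cold 70% ethanol at 4 °C for 30 min, and RNaseA-treated at 37 °C for 30 min. Phases were read by flow cytometry.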

786-0 = experiment: Growth inhibition of human 786-0 cells after 24 hrs by MTT assay; assay type: functional; settings: 786-0, 24 h
M14 = experiment: Growth inhibition of human M14 cells after 24 hrs by MTT assay; assay type: functional; settings: M14, 24 h
SK-MEL-5 = experiment: Growth inhibition of human SK-MEL-5 cells after 24 hrs by MTT assay; assay type: functional; settings: SK-MEL-5, 24 h
NCI-H460 = experiment: Growth inhibition of human NCI-H460 cells after 24 hrs by MTT assay; assay type: functional; settings: NCI-H460, 24 h
MDA-MB-231 = experiment: Growth inhibition of human MDA-MB-231 cells after 24 hrs by MTT assay; assay type: functional; settings: MDA-MB-231, 24 h
SNB-19 = experiment: Growth inhibition of human SNB19 cells after 24 hrs by MTT assay; assay type: functional; settings: SNB-19, 24 h
CAKI-1 = experiment: Growth inhibition of human Caki1 cells after 24 hrs by MTT assay; assay type: functional; settings: CAKI-1, 24 h
MCF7 [3] = experiment: Cell cycle arrest in human MCF7 cells assessed as accumulation at S phase at 2 uM after 24 hrs using propidium iodide staining by flow cytometry; assay type: functional; summary of the method: as §2
CCRF-CEM = experiment: Growth inhibition of human CCRF-CEM cells after 24 hrs by MTT assay; assay type: functional
MCF7 [4] = experiment: Induction of apoptosis in human MCF7 cells assessed as increase of caspase 8 activation at 4 uM after 1 hr by […] method; assay type: functional, cell-based
Summary of the method: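 Colorimetric caspase-8 kit on lysates of treated MCF-7 cells. The IETD-pNA substrate was incubated with cell lysate at 37 °C for 1 h, and absorbance was read at 405 nm. Untreated cells served as the control.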

MCF7 [5] = experiment: Cell cycle arrest in human MCF7 cells assessed as accumulation at G0 phase after 24 hrs using propidium iodide staining by flow cytometry; assay type: functional, cell-based; summary of the method: as §2
[6] = Growth inhibition of human Hs 578T cells after 24 hrs by MTT assay; assay type: functional
SK-OV-3 = experiment: Growth inhibition of human SKOV3 cells after 24 hrs by MTT assay; assay type: functional; settings: SK-OV-3, 24 h
Nucleic Acid = experiment: Inhibition of Escherichia coli pBR322 DNA cleavage at 16 uM after 16 hrs by RED100-restriction endonuclease digestion assay; assay type: nucleic-acid assay
Summary of the method: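 pBR322 DNA was preincubated with compound at final 2, 4, 8, 16 and 32 µM for 16 h at 37 °C. BamHI (10 U/µl) in BamHI buffer was then added for 2 h at 37 °C. Products were separated on agarose in 0.5× Tris–acetate EDTA at 80 V for 1 h and stained with ethidium bromide. Cut and uncut DNA served as controls.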

UO-31 = experiment: Growth inhibition of human UO31 cells after 24 hrs by MTT assay; assay type: functional; settings: UO-31, 24 h
OVCAR-5 = experiment: Growth inhibition of human OVCAR5 cells after 24 hrs by MTT assay; assay type: functional; settings: OVCAR-5, 24 h
MCF7 [7] = experiment: Induction of apoptosis in human MCF7 cells assessed as increase of caspase 9 activation at 4 uM after 1 hr by fluorimetry based assay; assay type: functional, cell-based
IGROV-1 = experiment: Growth inhibition of human IGROV1 cells after 24 hrs by MTT assay; assay type: functional; settings: IGROV-1, 24 h
ACHN = experiment: Growth inhibition of human ACHN cells after 24 hrs by MTT assay; assay type: functional
OVCAR-8 = experiment: Growth inhibition of human OVCAR8 cells after 24 hrs by MTT assay; assay type: functional; settings: OVCAR-8, 24 h
MCF7 [8] = experiment: Increase of PARP cleavage in human MCF7 cells at 2 uM after 24 hrs by Western blot analysis; assay type: functional, cell-based; summary of the method: as §1
UACC-62 = experiment: Growth inhibition of human UACC62 cells after 24 hrs by MTT assay; assay type: functional; settings: UACC-62, 24 h
HCT-116 = experiment: Growth inhibition of human HCT116 cells after 24 hrs by MTT assay; assay type: functional; settings: HCT-116, 24 h
SR = experiment: Growth inhibition of human SR cells after 24 hrs by MTT assay; assay type: functional
MCF7 [9] = experiment: Cytotoxicity against human MCF7 cells at 4 uM after 24 hrs by MTT assay relative to control; assay type: functional, cell-based
Summary of the method: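 MCF-7 cells were seeded at 10,000 cells/well in DMEM with 10% fetal calf serum. They were exposed to 0.5, 1, 2 and 4 µM for 24 h. MTT reduction to formazan was read at 570 nm, with untreated controls taken as 100% viability. DMSO-treated cells served as an additional control.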

SK-MEL-28 = experiment: Growth inhibition of human SK-MEL-28 cells after 24 hrs by MTT assay; assay type: functional; settings: SK-MEL-28, 24 h
NCI-H322M = experiment: Growth inhibition of human NCI-H322M cells after 24 hrs by MTT assay; assay type: functional
MCF7 [10] = experiment: Growth inhibition of human MCF7 cells after 24 hrs by MTT assay; assay type: functional; settings: MCF7, 24 h
SN12C = experiment: Growth inhibition of human SN12C cells after 24 hrs by MTT assay; assay type: functional
MCF7 [11] = experiment: Increase of PARP cleavage in human MCF7 cells at 4 uM after 24 hrs by Western blot analysis; assay type: functional, cell-based; summary of the method: as §1
SF-268 = experiment: Growth inhibition of human SF268 cells after 24 hrs by MTT assay; assay type: functional; settings: SF-268, 24 h
NCI/ADR-RES = experiment: Growth inhibition of human NCI/ADR-RES cells after 24 hrs by MTT assay; assay type: functional

COc1cc2c(cc1OCCCOc1ccc(-c3cc4ccccc4c4ccccc34)cc1)N=C[C@@H]1CCCN1C2=O
GI50 (COLO 205): 1190 nM
Activity (MCF7 [1]): Active
GI50 (SW-620): 510 nM
GI50 (U-251): 910 nM
GI50 (OVCAR-4): 580 nM
GI50 (EKVX): 1050 nM
Activity (MCF7 [2]): 4.47%
GI50 (786-0): 700 nM
GI50 (M14): 570 nM
GI50 (SK-MEL-5): 1060 nM
GI50 (NCI-H460): 1040 nM
GI50 (MDA-MB-231): 290 nM
GI50 (SNB-19): 1160 nM
GI50 (CAKI-1): 400 nM
Activity (MCF7 [3]): 17.29%
GI50 (CCRF-CEM): 130 nM
Activity (MCF7 [4]): Active
Activity (MCF7 [5]): Dose-dependent effect
GI50 [6]: 1020 nM
GI50 (SK-OV-3): 1560 nM
inhibition (Nucleic Acid): 100%
GI50 (UO-31): 160 nM
GI50 (OVCAR-5): 1200 nM
Activity (MCF7 [7]): Active
GI50 (IGROV-1): 120 nM
GI50 (ACHN): 1260 nM
GI50 (OVCAR-8): 420 nM
Activity (MCF7 [8]): Active
GI50 (UACC-62): 630 nM
GI50 (HCT-116): 250 nM
GI50 (SR): 220 nM
Activity (MCF7 [9]): Active
GI50 (SK-MEL-28): 1260 nM
GI50 (NCI-H322M): 1590 nM
GI50 (MCF7 [10]): 170 nM
GI50 (SN12C): 510 nM
Activity (MCF7 [11]): Active
GI50 (SF-268): 860 nM
GI50 (NCI/ADR-RES): 1670 nM
